The results in this text go back to paper PMC6044948 (ACS Omega, 2017).

Structures are written as SMILES. Values after ≈ are worked out from the molar mass of the structure shown.

Series [1] in a line: Intrinsic solubility of CPT/HCPT. The series is classed as physicochemical. To be noted: PBS (CPT); NaD2PO4 buffer (HCPT), aqueous buffer, thermodynamic from solid. Put shortly: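 Excess solid stirred at room temperature, then undissolved material removed by centrifugation. In PBS: stirred 6 h; supernatant quantified by UV–vis against an absorbance standard curve. In NaD2PO4 (10 mM, pD 7.4): stirred 3 h; supernatant quantified by 1H NMR integration against a known concentration of 1,3,5-benzenetricarboxylic acid as internal reference.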

Series [2] in a line: Solubility enhancement assay with WP6. The format is physicochemical. The settings on record: for solubility at 3 h: NaD2PO4 buffer with WP6, pH 7.4; for solubility enhancement in the presence of WP6: versus intrinsic solubility. Put shortly:
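Excess solid test compound stirred 3 h at room temperature in NaD2PO4 (10 mM, pD 7.4) containing a known concentration of pillararene host. Undissolved drug removed by centrifugation. Supernatant drug quantified by 1H NMR integration against subsequently added 1,3,5-benzenetricarboxylic acid as internal reference. Each point in triplicate; phase solubility diagrams plotted; enhancement taken relative to intrinsic solubility.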

Series [3] relates to Hela cells. Briefly: In vitro cytotoxicity against cancer cells, CCK-8 assay. The series is classed as cell-based. The settings on record: Homo sapiens, 24 h. Put shortly:
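HeLa cells seeded at 4 × 10^3/well and cultured 12 h, then given fresh medium with free test compound, pillararene host alone, or host-loaded test compound for 24 h. Drug range 5 × 10–4–5 × 101 μM; host alone 5 × 10–3–5 × 102 μM. CCK-8 added for 3 h, OD read at 450 nm. Viability was set relative to a medium-only control (100%). IC50 is the concentration giving 50% viability. Mean ± SD, n = 6; Student's t test.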
Background: Formazan colour is commonly taken as a measure of viable cells.

Regarding `CC[C@@]1(O)C(=O)OCc2c1cc1n(c2=O)Cc2cc3cc(O)ccc3nc2-1` [HCPT, 10-hydroxycamptothecin], the solubility (as a rule, how much of the substance goes into solution per volume) in series [1] amounted to 29 µM (≈ 10.6 µg/mL). Further, in series [2], the solubility at 3 h was > 1000 µM and the “solubility enhancement in the presence of WP6” value was 40 times. Besides, in series [3], the IC50 (usually the concentration needed to halve the response being measured) amounted to 1300 nM.

`CC[C@@]1(O)C(=O)OCc2c1cc1n(c2=O)Cc2cc3ccccc3nc2-1` [CPT, 20-(S)-camptothecin]: the solubility in series [1] was 5 µM (≈ 1.74 µg/mL). For the same compound, in series [2], the solubility at 3 h was > 1000 µM and the “solubility enhancement in the presence of WP6” value stood at 380 times. This compound also showed an IC50 in series [3] of 800 nM.
